A selection: hits, their analogues and other compounds. The true share with any hit is near 4%.
FAK inh: blocks human focal adhesion kinase activity; AID 727; Q05397; inhibition, %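 (tested at 7 µM)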; hit rate 0.84% among 97,000; biochemical FAK kinase activity assay;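 further: 0% = DMSO and 100% = reference compound high control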
ERb coact inh: ER-beta (human) coactivator binding inhibition; Q92731; AID 633; hit rate 1.3% among 86,000; inhibition, % at 25.6 µM; TR-FRET ER-beta LBD / SRC1-Cy5 peptide binding; receptor agonist-loaded with 1 µM estradiol;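 active means compounds whose percent inhibition of the receptor-coactivator binding signal exceeds about 50% in the single-dose screen, limit read from the data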;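 further: 0% = receptor plus peptide wells without compound and 100% = peptide-only wells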
Target sequence (Q92731 whole entry, looked up, the tested form may be a part): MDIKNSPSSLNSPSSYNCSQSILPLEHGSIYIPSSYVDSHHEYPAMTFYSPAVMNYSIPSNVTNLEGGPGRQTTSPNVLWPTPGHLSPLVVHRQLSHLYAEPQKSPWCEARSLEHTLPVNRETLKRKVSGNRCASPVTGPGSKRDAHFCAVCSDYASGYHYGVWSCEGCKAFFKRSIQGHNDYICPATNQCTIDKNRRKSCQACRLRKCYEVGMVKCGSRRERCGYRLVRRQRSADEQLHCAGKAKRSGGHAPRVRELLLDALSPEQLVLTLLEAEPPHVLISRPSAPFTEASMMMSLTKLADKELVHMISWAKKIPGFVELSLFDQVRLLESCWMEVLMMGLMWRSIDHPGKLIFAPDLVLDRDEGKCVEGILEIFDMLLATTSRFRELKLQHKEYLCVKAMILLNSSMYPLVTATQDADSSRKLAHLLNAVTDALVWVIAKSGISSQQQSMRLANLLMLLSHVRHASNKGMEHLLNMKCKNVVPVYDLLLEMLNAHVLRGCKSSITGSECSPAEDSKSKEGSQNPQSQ
Smad3 inh: blocks human Smad3 binding to FoxH1 peptide | TR-FRET Smad3/Dy647-FoxH1 peptide binding, europium anti-His | hit rate 0.29% among 88,000 | P84022 | inhibition, % at 25 µM;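 active means compounds that reduce the energy-transfer binding signal between the protein and its labelled peptide by more than half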;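 further: 0% = Smad3 plus labelled peptide maximal FRET and 100% = peptide-only background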
ERa coact inh: ER-alpha (human) coactivator binding inhibition; P03372; hit rate 1.7% among 86,000; TR-FRET ER-alpha LBD / SRC-1 peptide, estradiol-bound; AID 629; inhibition, % at 25.6 µM; in the data active means inhibition above about 50%;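 further: 0% = receptor plus peptide control and 100% = peptide only without receptor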
Rev-RRE block: inhibitors of HIV-1 Rev-RRE RNA interaction; inhibition, % at 8 µM; P05866; hit rate 0.79% among 97,000; Rev peptide-RRE RNA binding, FRET;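 active means inhibition above the screen-wide mean plus 3 SD, cut at about 35% in these data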;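 further: 0% = median DMSO wells and 100% = median Neomycin B control wells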
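Test system: Cy5-tagged RRE RNA duplex with fluorescein-tagged Rev peptide | Read-out: % inhibition of FRET ratio versus controls | Probe or stimulus: Labelled Rev peptide | Incubation: 5 min RNA-compound premix plus 15 min binding step, 25 °C | Technique: FRET fluorescence readout | Benchmarks: DMSO low control, neomycin B high control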
ERa SRC1 pot: ER-alpha (human) coactivator binding potentiation | P03372 | TR-FRET ERalpha-LBD/SRC-Cy5 coactivator binding, 2 h; 100 = basal binding, no effect | coactivator binding (% of control), % at 25.6 µM | hit rate 1.3% among 86,000 | AID 639; in the data active means activity above about 200%;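 further: binding measured in presence of low estradiol as agonist stimulus; 0% = peptide alone without receptor and 100% = receptor with peptide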
FAK inh confirm: confirmation of human focal adhesion kinase (FAK) inhibitors; FAK kinase biochemical inhibition assay; inhibition, % at 7 µM; hit rate 28% among 750; AID 794; shares compounds with FAK inh
An asterisk follows results filed as active; . = not tested or not shown. Unless noted, no stated cut-off is given here; in the data, active means inhibition above about 19%; inactive means the rest.

SMILES	FAK inh	ERb coact inh	Smad3 inh	ERa coact inh	Rev-RRE block	ERa SRC1 pot	FAK inh confirm
CCOc1cccc(-c2nnc3sc(-c4cccs4)nn23)c1	.	14	-40	13	.	193	.
Cc1onc(-c2c(F)cccc2Cl)c1C(=O)NCc1ccco1	-4	1	-1	-5	5	131	.
Nc1nnc2c(n1)CCCC2	21*	-5	4	-21	3	112	2
COCCNC(=O)c1ccc2c(=O)n(Cc3ccco3)c(SCC(=O)NC3CCCCC3)nc2c1	33*	2	3	7	4	107	1
Fc1cccc2sc(Nc3nnc(-c4ccccc4)o3)nc12	-10	7	14	17	1	92	.
CC1=C([N+](=O)[O-])C(c2ccccc2)C2=C(N1)c1ccccc1C2=O (stereo not given)	25*	.	.	.	5	.	15
Cc1ccc(C(=O)CSc2nnc(-c3ccc4[nH]c(C)c(C)c4c3)o2)cc1C	1	.	.	.	7	.	.
Nc1ccc(-c2nc3c(Cl)cc(N)cc3[nH]2)cc1	25*	21	7	6	6	96	4

Screens (PubChem BioAssay)
